Source: article PMC3328401 (Journal of Medicinal Chemistry, 2012)

Experiments:
[1] = Chemical hydrolysis of cycloSal phosphate triesters in phosphate buffer; type: physicochemical; conditions: phosphate buffer 50 mM, pH 7.3, 37°C, ~15% acetonitrile
OVCAR-3 cells [2] = experiment: Concentration-dependent uptake; type: cell-based, human; conditions: OVCAR-3, 3 h exposure, estimated
LS 174T cells [3] = experiment: Concentration-dependent uptake; type: cell-based, human; conditions: 3 h exposure, estimated
[4] = system: U-87 MG glioblastoma cells; experiment: Clonogenic survival; type: cell-based, human; conditions: U-87, after eight weeks in culture
OVCAR-3 cells [5] = experiment: Uptake kinetics; type: cell-based, human
How it was run: (§1)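 Cells were plated at 2×10⁵/well in 6-well plates in 3 mL growth medium: OVCAR-3 in RPMI-1640 with 20% FBS, LS 174T in EMEM with 10% FBS. After 24 h, radiolabeled compound (~13.6–46.9 kBq/mL) was added at staggered times, up to 360 min, in triplicate. Medium was gamma-counted for radioactive concentration. Cells were washed twice with ice-cold PBS, trypsinized and gamma-counted for cell-associated activity.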

LS 174T cells [6] = experiment: Uptake kinetics; type: cell-based, human
U-87 MG cells = experiment: Subcellular distribution and DNA retention of 125I; type: cell-based, human
How it was run: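 U-87 MG cells (~1×10⁶ per T75, EMEM with 10% FBS) were grown 24 h, then given radiolabeled compound for 1 h. They were processed immediately or after 24 h in fresh nonradioactive medium. Pellets (1,000 rpm, 4°C, 15 min) were fractionated with nuclear/cytoplasmic extraction reagents into cytoplasm, soluble nuclear and DNA fractions, which were gamma-counted. DNA-bound ¹²⁵I was also measured after genomic-tip DNA isolation. Longer exposures of 40–144 h were also run.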

OVCAR-3 cells [7] = experiment: Subcellular distribution of 125I-labeled reagents; type: cell-based, human; conditions: for ^125I in cytoplasm, 24 hours / ^125I in nucleus, 24 hours: 1 h incubation then 24 h in fresh nonradioactive medium; for ^125I in cytoplasm, 1 hour / ^125I in nucleus, 1 hour: 1 h incubation, 55.5 kBq/mL
How it was run: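 OVCAR-3 cells were kept in RPMI-1640 with insulin, 2 mM L-glutamine and 20% FBS and expanded as intraperitoneal xenografts in athymic nude mice. Cells in six T150 flasks attached overnight, then were exposed 1 h to ¹²⁵I compound (55.5 kBq/mL). Three flasks were processed immediately and three after 24 h in fresh medium. Cells were trypsinized, counted, fractionated into nuclear/cytoplasmic compartments and gamma-counted.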

[8] = Lipophilicity, shake-tube method n-octanol/phosphate buffered saline; type: physicochemical; conditions: n-octanol / phosphate buffered saline 10 mM, pH 6.8
[9] = system: LS 174T colorectal adenocarcinoma cells; experiment: Clonogenic survival and cell-retained 125I; type: cell-based, human; conditions: 4 h, 185 kBq/mL
How it was run: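 LS 174T cells (2×10⁶ per T75) attached ~18 h, then exposed 4 h at 37°C to radiolabeled compound (185 kBq) or to nonradioactive medium for controls. Cells were washed, trypsinized and counted for viability. 1 mL of a 1×10⁶ cells/mL suspension was gamma-counted for cell-associated ¹²⁵I. Cells were plated in duplicate T25 flasks at 1,000, 500 and 100 cells/flask. Methanol-fixed colonies were scored after three weeks. Surviving fraction is treated/control colonies.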

human BChE = human BChE (Homo sapiens, UniProt P06276); experiment: Gel electrophoresis/autoradiography of radioactive compounds with BChE; type: binding; conditions: BChE 0.02 U or increasing activities, 30 min
How it was run: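 Radioactive compounds with human BChE were run on native and nonreducing SDS-PAGE gels at constant 150 V or 190 V for 1 h. Gels were exposed to autoradiography film at −80°C for 1–48 h, depending on applied radioactivity. Native gels were stained for BChE activity with 1 mM butyrylthiocholine iodide as substrate (Karnovsky–Roots method).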

[10] = system: LS 174T and OVCAR-3 cancer cell lines; experiment: Uptake kinetics, cell-associated activity after 3 h; type: cell-based, human; conditions: after 3 h incubation
How it was run: as §1

[11] = after intratumor injections; cited from earlier work
[12] = intravenously administered; cited from earlier work

Sequence of human BChE (P06276 29-602): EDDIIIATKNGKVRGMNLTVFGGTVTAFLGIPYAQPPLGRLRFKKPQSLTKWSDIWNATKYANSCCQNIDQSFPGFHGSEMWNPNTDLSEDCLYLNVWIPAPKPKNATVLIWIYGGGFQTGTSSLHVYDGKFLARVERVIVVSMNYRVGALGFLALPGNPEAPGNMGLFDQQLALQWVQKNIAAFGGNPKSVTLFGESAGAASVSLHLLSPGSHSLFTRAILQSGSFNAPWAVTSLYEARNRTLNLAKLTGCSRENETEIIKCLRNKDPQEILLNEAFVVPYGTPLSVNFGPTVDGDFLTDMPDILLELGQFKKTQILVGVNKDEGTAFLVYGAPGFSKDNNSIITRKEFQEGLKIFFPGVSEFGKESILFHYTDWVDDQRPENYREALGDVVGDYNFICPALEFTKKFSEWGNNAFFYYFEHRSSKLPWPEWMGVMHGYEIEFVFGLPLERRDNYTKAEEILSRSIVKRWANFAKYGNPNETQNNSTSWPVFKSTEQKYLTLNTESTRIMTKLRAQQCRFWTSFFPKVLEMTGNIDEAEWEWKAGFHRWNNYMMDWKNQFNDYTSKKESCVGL

## O=c1[nH]c(=O)n([C@H]2C[C@H](O)[C@@H](COP3(=O)OCc4ccccc4O3)O2)cc1[125I] (some centres unmarked) [6b-fast, 5-[^125I]-Iodo-5′-O-cycloSaligenyl-2′-deoxyuridine Monophosphate]
[1]
  k (rate of hydrolysis): 0.00225 min⁻¹
OVCAR-3 cells [2]
  Bmax: ~ 7,400 molecules/cell
LS 174T cells [3]
  Bmax: ~ 1,300 molecules/cell
[4]
  colony formation: failed to produce any colonies

## O=c1[nH]c(=O)n([C@H]2C[C@H](O)[C@@H](COP3(=O)OCc4ccccc4O3)O2)cc1[125I] (some centres unmarked) [6b-slow, 5-[^125I]-Iodo-5′-O-cycloSaligenyl-2′-deoxyuridine Monophosphate]
[1]
  k (rate of hydrolysis): 0.00152 min⁻¹
OVCAR-3 cells [5]; OVCAR-3, after 90 min
  uptake ratio of slow to fast diastereomer: ~ 1.7
OVCAR-3 cells [5]; OVCAR-3, up to 90 min
  uptake rate, slow relative to fast diastereomer: 6.5 ×
LS 174T cells [6]; after 90 min
  uptake ratio of slow to fast diastereomer: ~ 1.7
LS 174T cells [6]; up to 90 min
  uptake rate, slow relative to fast diastereomer: 4.6 ×
OVCAR-3 cells [2]
  Bmax: > 50,000 molecules/cell
LS 174T cells [3]
  Bmax: ~ 6,800 molecules/cell
U-87 MG cells; U-87, 40-h incubation, 19.6 kBq/mL, genomic tips method
  125I accumulated in DNA: 1.18 (0.11) mBq ^125I/cell
[4]
  colony formation: failed to produce any colonies
OVCAR-3 cells [7]
  ^125I in cytoplasm, 24 hours: 6.0 (0.7) cpm/10^3 cells (std dev)
  ^125I in nucleus, 24 hours: 31.3 (6.0) cpm/10^3 cells (std dev)
  ^125I in cytoplasm, 1 hour: 14.8 (6.8) cpm/10^3 cells (std dev)
  ^125I in nucleus, 1 hour: 4.9 (2.5) cpm/10^3 cells (std dev)
[8]
  Log P: 0.66 (± 0.03)

## Cc1cccc2c1OP(=O)(OC[C@H]1O[C@@H](n3cc([125I])c(=O)[nH]c3=O)C[C@@H]1O)OC2 (some centres unmarked) [7b-fast, 5-[^125I]-Iodo-5′-O-cyclo(3-methylSaligenyl)-2′-deoxyuridine Monophosphate]
[1]
  k (rate of hydrolysis): 0.000544 min⁻¹
[9]
  125I retained per cell: 0.196 (0.06) mBq ^125I/cell

## Cc1cccc2c1OP(=O)(OC[C@H]1O[C@@H](n3cc([125I])c(=O)[nH]c3=O)C[C@@H]1O)OC2 (some centres unmarked) [7b-slow, 5-[^125I]-Iodo-5′-O-cyclo(3-methylSaligenyl)-2′-deoxyuridine Monophosphate]
[1]
  k (rate of hydrolysis): 0.000463 min⁻¹
OVCAR-3 cells [5]
  cell-associated radioactivity, OVCAR-3 compared to LS 174T: 1.7 ×
OVCAR-3 cells [5]; OVCAR-3, after 6 h
  ratio of slow to fast uptake: 3.5
LS 174T cells [6]; after 6 h
  ratio of slow to fast uptake: 3.0
[9]
  125I retained per cell: 0.566 (0.333) mBq ^125I/cell
  surviving fraction: 0.63 (0.22) mBq
OVCAR-3 cells [7]
  ^125I in cytoplasm, 24 hours: 1.8 (0.6) cpm/10^3 cells (std dev)
  ^125I in nucleus, 24 hours: 29.3 (7.0) cpm/10^3 cells (std dev)
  ^125I in cytoplasm, 1 hour: 13.0 (1.3) cpm/10^3 cells (std dev)
  ^125I in nucleus, 1 hour: 5.4 (0.4) cpm/10^3 cells (std dev)

## CC(C)(C)c1cc(C(C)(C)C)c2c(c1F)COP(=O)(OC[C@H]1O[C@@H](n3cc([125I])c(=O)[nH]c3=O)C[C@@H]1O)O2 (some centres unmarked) [8b-slow, 5-[^125I]-Iodo-5′-O-[cyclo-3,5-di-(tert-butyl)-6-fluoroSaligenyl]-2′-deoxyuridine Monophosphate]
Human BChE
  binding to BChE on gel autoradiograph: BChE activity-dependent binding
[10]
  cell associated activity relative to the corresponding 6b diastereomer: ~ 180 ×
  cell associated activity relative to the corresponding 7b diastereomer: 35 ×
OVCAR-3 cells [7]
  ^125I in cytoplasm, 24 hours: 2.8 (0.7) cpm/10^3 cells (std dev)
  ^125I in nucleus, 24 hours: 91.6 (5.7) cpm/10^3 cells (std dev)
  ^125I in cytoplasm, 1 hour: 87.3 (7.5) cpm/10^3 cells (std dev)
  ^125I in nucleus, 1 hour: 7.8 (0.6) cpm/10^3 cells (std dev)

## CC(C)(C)c1cc(C(C)(C)C)c2c(c1F)COP(=O)(OC[C@H]1O[C@@H](n3cc([125I])c(=O)[nH]c3=O)C[C@@H]1F)O2 (some centres unmarked) [24b-slow, 5-[^125I]-Iodo-5′-O-[cyclo-3,5-Di-(tert-butyl)-6-fluoroSaligenyl]-3′-fluoro-2′,3′-dideoxyuridine]
[1]
  k (rate of hydrolysis): 0.000224 min⁻¹
Human BChE
  binding to BChE on gel autoradiograph: BChE activity-dependent binding
U-87 MG cells; U-87 MG, 1 h treatment
  uptake and retention lower in the cytoplasm, nucleus and DNA: ~ 20 ×
U-87 MG cells; U-87 MG, 24 h in fresh medium
  presence in intracellular compartments at 24 h: practically undetectable

## O=c1[nH]c(=O)n([C@H]2C[C@H](O)[C@@H](CO)O2)cc1[125I] [^125IUdR, 5-[^125I]Iodo-2′-deoxyuridine]
[11]
  injected ^125IUdR associated with one gram of tumor: ~ 0.02%
  tumor uptake, range: 0.001–0.06 % ID/g
[12]
  time to destruction in circulation: within a few min
